Measured values as given in publication PMC4481138 (Nuclear medicine and biology, 2015).
One block for each compound: values may come before it.

Key:
[1] = target: norepinephrine transporter (NET) (Bos taurus, UniProt P51143); assay type: cell-based, human; conditions: read-out: IC50, competitive inhibition of [^125I]MIBG uptake; UVW-NAT cells, 2 h at 37 °C, unlabeled compound 10^−9 to 10^−3 M
Procedure, shortened: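 UVW-NAT cells (NET-transfected human glioma; MEM, 10% FCS, 1 g/L geneticin) seeded at 8 × 10^4/well and held overnight at 37 °C. After cold-PBS washes, fresh medium, [125I]MIBG (3.7 kBq) and unlabeled competitor (10−9 to 10−3 M final) were added for 2 h at 37 °C. Cells were washed, lysed in 1 N NaOH and gamma-counted with supernatants and input standards. IC50 came from nonlinear regression of uptake versus concentration.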

UVW-NAT cells = conditions: cited from earlier work
SK-N-SH cells = conditions: cited from earlier work
[2] = Paired-label biodistribution in normal mice; assay type: in vivo, Balb/c mice; conditions: for heart uptake after DMI pretreatment as percent of controls: experiment [^18F]FPOBBG / [^125I]MIBG; for heart uptake after DMI pretreatment: DMI 10 mg per kg i.p. 30 min before tracer
Procedure, shortened: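 Balb/c mice received the radiotracer pair in 100 μL PBS via tail vein: 185 kBq radioiodinated reference plus 296 kBq 18F test compound. Groups of 5 were killed by isoflurane overdose at 1, 2 and 4 h. Organs and blood were blot-dried, weighed and dual-channel gamma counted, giving %ID/g. For blocking, DMI 10 mg per kg i.p. was given 30 min pre-tracer, with sacrifice 1 h later. Co-administered agents were compared by paired 2-tailed t-test.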

[3] = tested on: SK-N-BE(2c) human neuroblastoma cells; assay: Paired-label uptake by NET-expressing tumor cells; assay type: cell-based; conditions: SK-N-BE(2c) cells, 2 h, 37 °C, absence of inhibitor, paired-label [^18F]FPOIBG / [^125I]MIBG
Procedure, shortened: (§1)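 Cells were seeded at 5 × 10^5/well and held overnight at 37 °C, 5% CO2 (SK-N-SH: RPMI 1640 + FCS; SK-N-BE(2c): DMEM, 15% FCS; UVW-NAT: MEM, 10% FCS, 1 g/L geneticin), then PBS-washed into fresh medium. Tracers were co-incubated 2 h at 37 °C (~3.7 kBq radioiodinated, 18.5 kBq 18F). Parallel desipramine wells gave non-specific uptake. NaOH lysates and supernatants were dual-label gamma-counted and reported as % input dose.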

[4] = tested on: UVW human glioma cells transfected to express NET (UVW-NAT); assay: Paired-label uptake by NET-expressing tumor cells; assay type: cell-based; conditions: 2 h, 37 °C, absence of inhibitor, paired-label [^18F]FPOIBG / [^125I]MIBG
Procedure, shortened: as §1

[5] = tested on: SK-N-SH human neuroblastoma cells; assay: Paired-label uptake by NET-expressing tumor cells; assay type: cell-based; conditions: 2 h, 37 °C, absence of inhibitor, paired-label [^18F]FPOIBG / [^125I]MIBG
Procedure, shortened: as §1

[6] = tested on: PC-12 rat pheochromocytoma xenografts; conditions: 8 h, single label format, PC-12 xenograft mice; cited from earlier work
[7] = cited from earlier work
[8] = tested on: three NET-expressing cell lines (SK-N-SH, UVW-NAT, SK-N-BE(2c)); assay type: cell-based, human; conditions: 2 and 4 h, specific uptake (Figure 3)
Procedure, shortened: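 NET-expressing human cells (SK-N-SH, SK-N-BE(2c), NET-transfected UVW glioma) were plated at 5 × 10^5 per well and cultured overnight at 37°C, 5% CO2. They were washed, given fresh medium and incubated with the radioiodine pair (about 3.7 kBq each) at 37°C for 2 and 4 h, with or without desipramine. After cold PBS washes, cells were lysed with 1 N NaOH at 37°C, 10 min twice. Dual-label gamma counting gave cell-associated fraction of total radioactivity.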

[9] = i.v., 1 h, no DMI (controls), paired-label
[10] = i.v., 2 h, paired-label [^18F]FPOBBG / [^125I]MIBG
[11] = i.v., 4 h, paired-label [^18F]FPOBBG / [^125I]MIBG

norepinephrine transporter (NET), sequence (P51143 whole entry): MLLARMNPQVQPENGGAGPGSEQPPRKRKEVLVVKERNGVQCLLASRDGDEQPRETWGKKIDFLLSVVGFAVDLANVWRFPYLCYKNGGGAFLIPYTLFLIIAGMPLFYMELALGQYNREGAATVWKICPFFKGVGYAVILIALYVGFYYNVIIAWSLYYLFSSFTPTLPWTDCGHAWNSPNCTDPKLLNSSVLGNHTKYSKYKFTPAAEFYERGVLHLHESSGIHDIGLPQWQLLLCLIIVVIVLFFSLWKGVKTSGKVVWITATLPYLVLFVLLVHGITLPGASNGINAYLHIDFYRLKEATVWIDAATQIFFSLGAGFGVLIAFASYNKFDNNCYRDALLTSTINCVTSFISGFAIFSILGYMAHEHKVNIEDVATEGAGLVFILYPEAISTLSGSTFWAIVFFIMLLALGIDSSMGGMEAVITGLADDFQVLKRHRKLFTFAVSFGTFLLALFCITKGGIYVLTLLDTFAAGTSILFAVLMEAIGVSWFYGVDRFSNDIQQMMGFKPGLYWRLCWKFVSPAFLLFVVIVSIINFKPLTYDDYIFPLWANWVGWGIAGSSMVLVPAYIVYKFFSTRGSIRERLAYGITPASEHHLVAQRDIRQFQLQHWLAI

SMILES: N=C(N)NCc1ccc(OCCCF)c(Br)c1 [FPOBBG, 4-(3-Fluoropropoxy)-3-bromobenzylguanidine]
IC50 [1]: 11 ± 2.9 µM

SMILES: N=C(N)NCc1cccc(I)c1 [MIBG, meta-iodobenzylguanidine]
IC50 [1]: 1.5 ± 1.1 µM

SMILES: N=C(N)NCc1cccc([131I])c1 [MIBG, meta-iodobenzylguanidine]
uptake in UVW-NAT cells compared to that in SK-N-BE(2c) (UVW-NAT cells): two-fold higher

SMILES: N=C(N)NCc1ccc([18F])c(I)c1 [[^18F]FIBG, 4-[^18F]fluoro-3-iodobenzylguanidine]
uptake in SK-N-SH cells, higher than that of co-incubated n.c.a. [^125I]MIBG (SK-N-SH cells): about 15%

SMILES: NC(N)=NCc1cccc([76Br])c1 [[^76Br]MBBG, ^76Br-meta-bromobenzylguanidine]
uptake in both tumor and heart relative to [^123I]MIBG [6]: about 4 fold
reduction of myocardial uptake by DMI pretreatment [7]: 64 ± 3%

SMILES: NC(N)=NCc1cccc([125I])c1 [[^125I]MIBG]
uptake (cell-associated radioactivity as percentage of input dose) [3]: 66.3 ± 3.6%
uptake (cell-associated radioactivity as percentage of input dose) [4]: 82.7 ± 8.9%
heart uptake after DMI pretreatment as percent of controls ([2]; 1 h): 69%
heart uptake after DMI pretreatment as percent of control values ([2]; 1 h, experiment with co-injected [^18F]FPOIBG): 57%
heart uptake [2, 9]: 18.7 ± 7.7 % ID/g
heart uptake [2, 10]: 16.1 ± 1.4 % ID/g
heart uptake [2, 11]: 10.2 ± 0.9 % ID/g
uptake (cell-associated radioactivity as percentage of input dose) [5]: 57.3 ± 8.1%
reduction of myocardial uptake by DMI pretreatment [7]: 42 ± 4%

SMILES: N=C(N)NCc1cccc([131I])c1 [[^131I]MIBG]
reduction of heart uptake by DMI ([2]; 1 h, experiment with co-injected [^125I]FPOIBG): 51%

The next lines start with results.

IC50 [1]: 20 ± 0.1 µM
SMILES: N=C(N)NCc1ccc(OCCCF)c(I)c1 [FPOIBG, 4-(3-Fluoropropoxy)-3-iodobenzylguanidine]

heart uptake after DMI pretreatment as percent of controls ([2]; 1 h): 73%
heart uptake [2, 9]: 21.1 ± 5.6 % ID/g
heart uptake [2, 10]: 20.1 ± 2.4 % ID/g
heart uptake [2, 11]: 16.5 ± 2.3 % ID/g
SMILES: N=C(N)NCc1ccc(OCCC[18F])c(Br)c1 [[^18F]FPOBBG, 4-(3-[^18F]Fluoropropoxy)-3-bromobenzylguanidine]

heart uptake after DMI pretreatment ([2]; 1 h): 13.2 ± 3.3 % ID/g
bone uptake relative to that of [^18F]FPOBBG ([2]; 4 h, indicator of defluorination): about 4 fold
myocardial uptake as percent of that of [^125I]MIBG ([2]; i.v., three time points (1, 2, 4 h), paired-label): 72–74%
SMILES: N=C(N)NCc1ccc(OCCC[18F])c(I)c1 [[^18F]FPOIBG, 4-(3-[^18F]Fluoropropoxy)-3-iodobenzylguanidine]
uptake (cell-associated radioactivity as percentage of input dose) [3]: 13.3 ± 2.5%
uptake (cell-associated radioactivity as percentage of input dose) [4]: 39.6 ± 13.4%
uptake (cell-associated radioactivity as percentage of input dose) [5]: 10.2 ± 1.5%

hepatic (liver) uptake compared with co-injected radioiodinated MIBG [2]: lower liver uptake
heart uptake after DMI pretreatment ([2]; 1 h): 17.8 ± 1.8 % ID/g
thyroid uptake (indicator of deiodination) ([2]; compared with [^131I]MIBG): relatively low
heart uptake as percent of that of [^131I]MIBG ([2]; i.v., 1–4 h, paired-label): 41–61%
SMILES: N=C(N)NCc1ccc(OCCCF)c([125I])c1 [[^125I]FPOIBG, 4-(3-Fluoropropoxy)-3-[^125I]iodobenzylguanidine]
uptake as percent of [^131I]MIBG [8]: 31–53%
